Screens: PubChem BioAssay, The Scripps Research Institute Molecular Screening Center
OXTR potentiate – human OXTR potentiators, primary screen, fluorescence, CHO-OTR cells, Fluo-8 calcium; Oxytocin receptor (Homo sapiens), P30559; Fluo-8 calcium fluorescence, potentiator mode; 0% = oxytocin EC15, 100% = EC100; activation, % at 3 µM; 0.061% of 320,000 active; AID 2445, 2010;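 active = activation above that plate's cutoff, the mean activation of tested compounds plus 3 SD, cut at about 6.6% in these data, passing the limit was not always enough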;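 note: 100% uses oxytocin at 75 nM as the full agonist control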
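Dosing: Single dose, 3.0 µM nominal final compound concentration | Material: Human OTR in CHO cells | Technique: Kinetic Fluo-8 calcium fluorescence | Benchmarks: EC15 oxytocin alone as 0%, 75 nM oxytocin as 100% | Probe or stimulus: Oxytocin at about EC15, sub-maximal agonist stimulus | Incubation: Compound 6 min at room temperature before oxytocin, 100 s read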
OXTR ag – human OXTR agonists, primary screen, fluorescence, CHO-OTR cells, Fluo-8 calcium | Oxytocin receptor (Homo sapiens), P30559 | Fluo-8 calcium fluorescence; normalized: DMSO 0%, oxytocin 100% | activation, % at 3 µM | 0.32% of 320,000 active;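 active = activation above the mean of all tested compounds plus 3 SD, cutoff set per screening run, cut at about 20% in these data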;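 note: peak over basal fluorescence ratio from a 100 s FLIPR kinetic read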
OX1R antag-1 – antagonists of human orexin 1 receptor (OX1R); 1.8% of 330,000 active; OX1R-expressing cells, FRET antagonist read-out; inhibition, % at 6.6 µM; AID 485270, 2010; in the data active = inhibition mostly above about 38%, no sharp cut-off; inactive = mostly below about 40%;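 note: 0% = agonist challenge alone and 100% = reference antagonist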
Target sequence (O43613 whole entry, looked up): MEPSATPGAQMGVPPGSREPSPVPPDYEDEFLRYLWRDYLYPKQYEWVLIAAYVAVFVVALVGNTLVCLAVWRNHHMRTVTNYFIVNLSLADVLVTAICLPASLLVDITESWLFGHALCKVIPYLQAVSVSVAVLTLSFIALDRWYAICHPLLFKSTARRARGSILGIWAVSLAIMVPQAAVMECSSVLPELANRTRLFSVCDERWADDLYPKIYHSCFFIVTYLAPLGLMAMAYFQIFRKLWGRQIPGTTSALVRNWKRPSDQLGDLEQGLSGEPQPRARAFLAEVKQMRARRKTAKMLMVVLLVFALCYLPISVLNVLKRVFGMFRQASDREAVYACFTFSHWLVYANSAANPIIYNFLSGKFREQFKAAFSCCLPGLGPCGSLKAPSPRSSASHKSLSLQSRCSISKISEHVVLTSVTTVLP
OX1R antag-2 – OX1R (HCRTR1) antagonists, primary screen, fluorescence, CHO/OX1R cells, Fluo-8 calcium, orexin A; inhibition, % at 5 µM; Fluo-8 calcium fluorescence; Orexin/Hypocretin receptor type 1 (Homo sapiens), O43613; 0.43% of 330,000 active;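 active = inhibition above its plate's threshold, mean inhibition of all tested compounds on the plate plus 3 SD, cut at about 37% in these data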;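 note: 0% = orexin A challenge wells and 100% = SB-334867-A antagonist wells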
V1aR counter – agonists of human V1a receptor, primary screen, counter-screen for OXTR agonist project, fluorescence, CHO-V1R cells; Vasopressin V1a receptor (Homo sapiens), P37288; Fluo-8 calcium fluorescence, agonist mode; 0% DMSO, 100% 3 nM vasopressin; activation, % at 3 µM; 0.25% of 320,000 active; AID 2797, 2010;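 active = activation above the mean activation of all tested compounds plus 3 SD, per screening run, cut at about 20% in these data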;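 note: signal is peak over basal fluorescence ratio across a 100 second FLIPR read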
CHO parental Ca – ATP-evoked calcium signal inhibitors, parental CHO, primary screen, counter-screen for OX1R antagonist project, cell-based, fluorescence, Fluo-8 calcium dye | inhibition, % at 5.6 µM | parental CHO-K1, ATP-induced calcium, Fluo-8 fluorescence | AID 463079, 2010 | 0.63% of 330,000 active;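 active = inhibition above that plate's mean sample inhibition plus 3 SD, cut at about 26% in these data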;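 note: 0% = ATP-challenged DMSO wells and 100% = DMSO wells without ATP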
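Material: Parental CHO cells | Reagent: ATP | Compound dosing: Single nominal dose of 5.6 µM per compound | Detection: Intracellular calcium via Fluo-8 no-wash fluorescent dye | Read-out: % inhibition of ATP-induced calcium mobilization | Benchmarks: Low control ATP plus DMSO, high control DMSO only | Replicates: Singlicate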
OXTR agonist cf – human OXTR agonists, confirmation, fluorescence, CHO-OTR cells, triplicate; shares compounds with OXTR ag; Fluo-8 calcium fluorescence, agonist; activation, % at 3 µM; 20% of 390 active; AID 434963, 2010;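 active = mean activation above about 20% derived from the earlier single-dose screen, limit read from the data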;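 note: peak over minimum fluorescence ratio per well during a 100 second FLIPR read; 0% = DMSO alone and 100% = oxytocin high control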
V1aR counter 3x – V1a receptor agonists, calcium signal, counter-screen for OXTR agonist project, triplicate, fluorescence, CHO-V1R cells. 10% of 390 active. activation, % at 3 µM. Fluo-8 calcium fluorescence. shares compounds with OXTR ag;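 active = mean activation over triplicate exceeds the hit threshold set in the earlier primary screen, cut at about 20% in these data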;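 note: peak over basal fluorescence ratio within a 100 second read; 0% = DMSO alone and 100% = 3 nM vasopressin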
* marks the source's active call; other numbers are inactive results; / = no result given. Compounds with a hit are over-represented: about 2.6% of the library has one in this group of screens.

SMILES | OXTR potentiate | OXTR ag | OX1R antag-1 | OX1R antag-2 | V1aR counter | CHO parental Ca | OXTR agonist cf | V1aR counter 3x
COc1ccc(N2CCN(C(=O)COC(=O)CCc3ccccc3OC)CC2)cc1 | -0.7 | 1.8 | 13.7 | -15.6 | 2.3 | -13.4 | / | /
Cc1ccc(-c2noc(CCC(=O)NCCc3ccccc3Cl)n2)cc1 | -16.2 | 19.9* | 21.2 | -10.7 | 5.4 | 3.9 | -0.8 | 0.1
O=C(COc1ccc(Br)cc1F)NC1CC1 | 2.5 | 2.3 | 10.3 | -8.9 | 3.9 | -9.7 | / | /
Nc1nc2ccccc2n1Cc1ccc(Cl)c(Cl)c1 | -23.5 | 25.2* | 9.7 | -6.5 | 13.3 | 0.1 | 5.7 | 3.5
COc1ccc(NC(=S)c2ccncc2)cc1 | -14.4 | 2.6 | 16.0 | -11.5 | 3.8 | -8.1 | / | /
Cc1[nH]n(-c2ccccc2)c(=O)c1C(c1cccc([N+](=O)[O-])c1)c1c(C)[nH]n(-c2ccccc2)c1=O | -12.0 | 24.2* | 16.6 | -3.3 | 10.2 | 5.2 | 8.4 | 8.3
Cn1cccc1C(=O)Nc1ccc(Cl)c(S(=O)(=O)N2CCCCC2)c1 | -5.3 | -1.6 | 8.2 | -11.9 | -0.7 | -24.0 | / | /
COc1ccccc1CNCCS(=O)(=O)NN1CCOCC1 | / | / | 3.9 | 8.4 | / | -1.9 | / | /
COc1ccc(CC2(CO)CCN(CC3=Cc4cc(Cl)ccc4OC3)CC2)cc1 | -32.6 | 22.6* | 70.4 | 43.1* | 19.0 | 63.7* | 14.4 | 11.7
CN(c1ccc(C(=O)N2CCCCC2)cc1)S(=O)(=O)c1ccccc1 | -24.6 | 20.9* | 58.9 | 42.1* | 11.3 | 37.6* | 6.2 | 7.3
COC(=O)[C@H](CC(C)C)NC(=O)Cn1cnc2c(SC)nc(N)nc21 | -2.2 | 1.0 | -1.7 | 3.9 | 1.0 | 7.1 | / | /
Cc1sc2ncnc(N3CCC(C(=O)Nc4ccc(Br)cc4Br)CC3)c2c1C | -11.8 | -0.9 | 38.7 | -5.8 | 1.7 | -8.5 | / | /
COc1ccccc1CNCC(O)Cn1c2ccccc2c2ccccc21 (stereo not given) | -14.0 | 22.1* | 10.8 | 0.8 | 8.8 | 7.2 | 11.1 | 6.7
COc1ccc(-c2cc3nc(-c4ccccc4)cc(N4CCC(O)CC4)n3n2)cc1 | -14.8 | 1.8 | 18.9 | -11.3 | 1.2 | 2.3 | / | /
COc1cc(CNCCO)cc(Cl)c1OCc1ccc(Cl)cc1Cl | -7.3 | 20.0* | 7.8 | 24.1 | 8.8 | 3.0 | 7.5 | 2.2
Cc1nn(CSc2c(F)c(F)c(F)c(F)c2F)c(C)c1[N+](=O)[O-] | 1.9 | -0.8 | 6.5 | -10.3 | -1.0 | -7.2 | / | /
Nc1nonc1C(=O)NCCNCc1cc(Br)ccc1OCc1ccc(F)cc1 | -8.2 | 19.8* | 10.3 | 2.6 | 12.8 | 19.6 | 8.5 | 9.6
CCSc1nnc([C@H](Cc2ccccc2)NC(=O)OC(C)(C)C)o1 | -7.6 | -1.2 | 14.3 | -31.2 | -0.5 | -19.2 | / | /
NC(=O)c1cc(S(=O)(=O)NCc2ccc(F)cc2)cs1 | -6.4 | 20.0* | 7.8 | 2.9 | 1.0 | -2.7 | -0.2 | 0.0
Cn1c(=O)c(C(=O)NNC(=O)c2ccccc2F)c(O)c2ccccc21 | -10.8 | 20.5* | 5.6 | -9.9 | 5.6 | 1.6 | 11.7 | 9.7
O=C(COC(=O)c1ccc(O)cc1)NC(=O)NCc1ccccc1 | -10.3 | 11.6 | 1.3 | -0.1 | 8.2 | -10.7 | / | /
